System: MS2 coat protein
Assay: apparent Kd, MS2 coat protein; higher = weaker binding; RNA-MaP array; FMN 200 µM where present
In short: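 Stalled E. coli RNA polymerase produced the designs on Illumina sequencing-chip clusters. SNAP-549-labelled MS2 coat protein was added from 0.7 or 1.5 nM, doubling to 3 µM, without and then with constant ligand, in 100 mM Tris-HCl pH 7.5, 80 mM KCl, 4 mM MgCl2, BSA, DTT, yeast tRNA and Tween-20. The apparent Kd is the median of filtered per-cluster fits of green signal normalised to red-channel RNA signal and control-cluster median Fmax.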

[1] = designed as: ON switch for flavin mononucleotide, no ligand
[2] = ligand present: flavin mononucleotide, designed as: ON switch for flavin mononucleotide
[3] = designed as: OFF switch for flavin mononucleotide, no ligand
[4] = ligand present: flavin mononucleotide, designed as: OFF switch for flavin mononucleotide

| Sequence | apparent Kd [1] | apparent Kd [2] | apparent Kd [3] | apparent Kd [4] |
| --- | --- | --- | --- | --- |
| GCUAUCGGGUGAGGAUAUAUGAUUGUGAUUAAAAUAGAAGGCAUCUCAGAAGACAUGAGGAUCACCCAUGUAGUUAAGAUGGCU | 15.3 nM | 12.8 nM |  |  |
| CUCUAUCAUGUAGGAUAUGCGUGUCGAAGCUAUGCAGAAGGACAUGAGGAUCACCCAUGUCUUUCUGUCUGCGGACGGACAGGG |  |  | 14.9 nM | 18.2 nM |
| UGUCGGAUCAGAGGAUAUUACAUGAGGAUCACCCAUGUAUGAACCAAUAGCUGGAAACAGCAAUGUAAGAAGGCUGCUCCGACA |  |  | 11.4 nM | 160 nM |
| CGUGCGUAUGUGAGGAUAUGCUGGUCCUUGGAUCGGCAGAAGGCACAUGAGGAUCACCCAUGUGGUGUCGUACU |  |  | 238 nM | 32.4 nM |
| UCGUCCAUGUCAGGAUAUGGCGGUAAAGAAAGGCUAGAAGGGACAUGAGGAUCACCCAUGUGCUCUUACGUGCACGGGCUGCGC |  |  | 6.47 nM | 8.18 nM |
| ACCAUUUACUAAUUAUCUAUACAUGAGGAUCACCCAUGUUAAGAGGAUAUCAUCGUUCGCCGCGAUGAGAAGGCUUAGCAUUCG |  |  | 48.8 nM | 154 nM |
| CCAGAUAUGUGAGGAUAUAGAGUGGAAUACACUCUAGAAGGUAUGUGAAAACAUGAGGAUCACCCAUGUGAUUGAUUAUCUGGA | 28.2 nM | 27.3 nM |  |  |
| UCGGCGCGAGGAUAUACGUUUGCGCUUUUUCGUUUUUGUGUACAUGAGGAUCACCCAUGUAGAAGGCGCGCCGC |  |  | 16.4 nM | 19.8 nM |
| UGGGCCCGAACAGGAUAUGUAACCAGUCCCUCACAUGAGGAUCACCCAUGUCCAAGGGCUCGAAGGCAGAAGGGUUAAGGCUGU | 740 nM | 138 nM |  |  |
| CGUUGUUGCGCAGGAUAUGCAUUGGAUUACAAUGCAGAAGGGCGAUUACAUGAGGAUCACCCAUGUGUCGACAAUAAGGAAGAG | 35.9 nM | 34 nM |  |  |
| UAGAAGUCAGGAUAUCCAUGGCGGCACUUGCGUGGUGGCGUGGAGAAGGGACAUGAGGAUCACCCAUGUAAAGU |  |  | 53.3 nM | 48.5 nM |
| ACAGCUGAAGGAUAUACUUGGAAAAAAAAAAAAAAAAAAAAACAUGAGGAUCACCCAUGUAGAAGGUCAGCUGA |  |  | 52.9 nM | 78.5 nM |
| GCUGGGUCAGGAUAUACAGGGUCGAAAGAUCUGUGAUACCUACAUGAGGAUCACCCAUGUAGAAGGGACUGGGC |  |  | 15.7 nM | 38.1 nM |
| UGAUAACAUGAGGAUCACCCAUGUCAGGAUAUAAAUUGAGCUCCUUGGACGCCACCGUUUAGAAGGGACGCAUG |  |  | 23.7 nM | 22.7 nM |
| GCAUCCCAUGUCAGGAUAUGCUGUACCUUGGUACAGCAGAAGGGACAUGAGGAUCACCCAUGUGCCUAGGAUGC |  |  | 51.2 nM | 438 nM |
| UCUAUAUAGAUUCAUCAAUACAGUAAGGAUAUGAGAUACAUGAGGAUCACCCAUGUGCAUGUGGAUUAGAAGGUACAAUUAACU |  |  | 60 nM | 46.3 nM |
| GUCAGCUCGUGAGGAUAUACAACACUGCUUCUGCAGUGUAUUAAGAUCACAUGAGGAUCACCCAUGUAGAAGGCACGAGCUGAU |  |  | 12.8 nM | 234 nM |
| GUGGUACAUGAGGAUCACCCAUGUCAGGAUAUCGUGUGUUUUUUUUCGGCCGCGCGUGCGAGAAGGGACGUCUU |  |  | 19.6 nM | 19.4 nM |

| Sequence | apparent Kd [1] | apparent Kd [2] | apparent Kd [3] | apparent Kd [4] |
| --- | --- | --- | --- | --- |
| GUGUCUUGGGAGAAGGCCGAUAGCAAAGCUAUCGGAGGAUAUUCAUACCGGAAACGGACAUGAGGAUCACCCAUGUGGCACAAA | 1130 nM | 36.8 nM |  |  |
| AAAAAGCGAGGAUAUGCAUAAGGACCCGGGAGGGAAAUCAAACAUGAGGAUCACCCAUGUAGAAGGCGCAAAAA |  |  | 16.1 nM | 23.3 nM |
| UAAUCAUGUCCGUAUGUUUUCAGAGAGGAUAUACAUGCGGGCACCUUAACAUGAGGAUCACCCAUGUAGAAGGCUCUGAAAAUG |  |  | 97.3 nM | 22.5 nM |
| CAGAAGUCAGGAUAUCCAUGGCGGCACUUGCGUGGUGGCGUGGAGAAGGGACAUGAGGAUCACCCAUGUAAAGG |  |  | 171 nM | 237 nM |
| GAUAGAGAGCAGGAUAUCUUAGAAAUGUAUUAUAGAGAAGGGCUCACAUGAGGAUCACCCAUGUGGUCCUAGAU |  |  | 16.4 nM | 108 nM |
| CAAUUGGCACAGAAGGGUGACAUGAGGAUCACCCAUGUAGCGUGGCACUUAGGAGGAGCCACGCCACAGGAUAUGUGCGGGCAC | 76.4 nM | 111 nM |  |  |
| GUAGAGGAUUGAGGAUAUGCAGAGAGAUCAUGCGCGUCGCGCACAUGAGGAUCACCCAUGUAAGAGCAGAAGGUAACUAUGAAC |  |  | 66.8 nM | 43.4 nM |
| AAUAUGAGCUGGUAUAUAAACCUCACAUGAGGAUCACCCAUGUAGGAUAUCAGCACGAUAAGUGCUGAGAAGGACAUCCAGCUC |  |  | 15.4 nM | 17.8 nM |
| GUAGCAUUCUGAGGAUAUUCAUAUAAUAAAUAAACAUGAGGAUCACCCAUGUGGCGAAAGCCUUGGGAGAAGGCAGUAUGCUAC | 660 nM | 42.1 nM |  |  |
| GAGUGACAUGAGGAUCACCCAUGUGAGGAUAUCGGACGGACCAAGUUAACAUCCGCCGCGAGAAGGCACAUCGG |  |  | 114 nM | 31.1 nM |
| CUUUUGUGAGGAUAUUAGUAGUAAAUAAAUAAAAUUAUUACUGAGAAGGCACAUGAGGAUCACCCAUGUUCCUC |  |  | 32.5 nM | 405 nM |
| AUUUUACAUGAGGAUCACCCAUGUUUUGGUGGAUCAGGAUAUAAAUUGAAUGAGUUUUAGUUAGAAGGGAUAUUUA | 67.2 nM | 99 nM |  |  |
| UGAUAGGACAGAGGAUAUACGUGCUGGAGAUACUAGCAAAGUAUCUUGACAUGAGGAUCACCCAUGUAGAAGGCUGUCCUAUCU |  |  | 16.9 nM | 89.2 nM |
| AACCGACAUGAGGAUCACCCAUGUCAGGAUAUGGACUGACACCGAAAGGGUGGCGGAACCAGAAGGGACUGGGC |  |  | 36.3 nM | 96.5 nM |
| AAGAAGUCAGGAUAUGCAUGGCGGGACUUGCGUCGUGGCGUGCAGAAGGGACAUGAGGAUCACCCAUGUAAAGA |  |  | 49.4 nM | 41.7 nM |
| UCAUACAUUCGAGGAUAUCGGUGAUAACUCUAACGAGAAGGCGAUUUAAAACAUAAUGCUGUAGACAUGAGGAUCACCCAUGUA | 416 nM | 146 nM |  |  |
| UAGAAGUCAGGAUAUCCUGCUCGUCACUUGCGUGAUGAGUAGGAGAAGGGACAUGAGGAUCACCCAUGUAAAGG |  |  | 188 nM | 258 nM |
| UUUUAAUAAUAGAAGGAGGACUUCAUGAGGAUCACCCAUGUGUUAGUACUUAGGAUAUGUAAUAACAUGAGGAUCACCCAUGUC | 44 nM | 42.4 nM |  |  |
